Assay results reported in ChEMBL document CHEMBL5120974, “Antitubercular Activity of Novel 2-(Quinoline-4-yloxy)acetamides with Improved Drug-Like Properties” (ACS Med Chem Lett, 2022).
In brackets after ≈: the same amount, converted by molar mass.

Experiments:
[1] = test system: Mycobacterium tuberculosis; assay: Antitubercular activity against Mycobacterium tuberculosis H37Rv assessed as bacterial growth inhibition incubated for 7 days by resazurin assay; type: functional; details: 168 h, time 7 day
[2] = Cytotoxicity against African green monkey Vero cells assessed as reduction in cell viability incubated for 72 hrs by MTT assay; type: toxicity, cell-based; details: chlorocebus sabaeus
How it was run: (§1)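 HepG2 and Vero cells were exposed to compound for 72 h, with viability read by MTT (mitochondrial activity) and neutral red uptake (lysosomal integrity). CC₅₀ is the concentration reducing cell viability by 50%.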

HepG2 = assay: Cytotoxicity against human HepG2 cells assessed as reduction in cell viability incubated for 72 hrs by MTT assay; type: functional; how it was run: as §1
[3] = Selectivity index, ratio of CC50 for cytotoxicity against African green monkey Vero cells to MIC for antitubercular activity against Mycobacterium tuberculosis H37Rv; type: toxicity, cell-based
How it was run: (§2)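 SI = CC₅₀/MIC, with the MIC taken against H37Rv. CC₅₀ is the concentration that cuts cell viability by 50%, from cells exposed for 72 h. Viability was read by both MTT (mitochondrial activity) and neutral red uptake (lysosomal integrity).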

[4] = Selectivity index, ratio of CC50 for cytotoxicity against human HepG2 cells to MIC for antitubercular activity against Mycobacterium tuberculosis H37Rv; type: toxicity, cell-based; how it was run: as §2
[5] = test system: Mycobacterium tuberculosis; assay: Antitubercular activity against Mycobacterium tuberculosis H37Rv infected in mouse RAW 264.7 cells assessed as reduction on bacterial colony growth at 2.5 uM incubated for 2 to 3 weeks; type: functional; details: time 2-3 weeks
How it was run: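 Mtb growth inside macrophages (in vitro infection model) was tested with compounds at 2.5 μM; the untreated control got 0.5% DMSO vehicle. Read-out was log₁₀ CFU/well, given as mean ± standard deviation and compared with the untreated group by Dunnett post-test (P < 0.05).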

[6] = Chemical stability of the compound in pH 7.4 PBS assessed as remaining product at 10 uM incubated for 24 hrs by HPLC-MS/MS analysis; type: physicochemical; details: PBS pH 7.4, pH 7.4, read-out: Stability
How it was run: (§3)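 Compound incubated 24 h at 37 °C in 0.1 M HCl (pH 1.2), PBS (pH 7.4) or 0.1 M NH₄HCO₃ (pH 9.1). Result is reported as percentage of compound remaining after incubation.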

[7] = Metabolic stability in rat liver microsomes assessed as half life measured upto 30 min by HPLC-MS/MS analysis; type: ADME, Microsome
[8] = Chemical stability of the compound in pH 9.1 NH4HCO3 assessed as remaining product at 10 uM incubated for 24 hrs by HPLC-MS/MS analysis; type: physicochemical; details: NH4HCO3 pH 9.1, pH 9.1, read-out: Stability; how it was run: as §3
[9] = Absorption rate constant in mouse plasma at 121.6 mg/kg,po by HPLC analysis; type: ADME, organism-based; details: in vivo
How it was run: (§4)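 Mouse pharmacokinetics after a single intravenous dose of 25 mg/kg (61.6 μmol/kg) or an oral dose of 121.6 mg/kg (300 μmol/kg). Plasma drug concentrations were quantified over time, including a 24 h sample after oral dosing. Oral bioavailability was estimated by comparing the two routes.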

[10] = Terminal half life in mouse plasma at 121.6 mg/kg,po by HPLC analysis; type: ADME, organism-based; details: read-out: beta t1/2; how it was run: as §4
[11] = Volume of distribution at steady state in mouse plasma at 25 mg/kg,iv by HPLC analysis; type: ADME, organism-based; details: read-out: Vdss; how it was run: as §4
[12] = Apparent oral clearance in mouse plasma at 121.6 mg/kg,po by HPLC analysis; type: ADME, organism-based; how it was run: as §4
[13] = Clearance in mouse plasma at 25 mg/kg,iv by HPLC analysis; type: ADME, organism-based; how it was run: as §4
[14] = Solubility of the compound in HCl at pH 1.2 incubated for 4 hrs by liquid chromatography; type: physicochemical; details: HCl pH 1.2, pH 1.2
[15] = Apparent oral volume of distribution in mouse plasma at 121.6 mg/kg,po by HPLC analysis; type: ADME, organism-based; how it was run: as §4
[16] = Terminal half life in mouse plasma at 25 mg/kg,iv by HPLC analysis; type: ADME, organism-based; details: read-out: beta t1/2; how it was run: as §4
[17] = Volume of distribution at steady state in mouse plasma at 121.6 mg/kg,po by HPLC analysis; type: ADME, organism-based; details: in vivo; how it was run: as §4
[18] = Chemical stability of the compound in pH 1.2 HCL assessed as remaining product at 10 uM incubated for 24 hrs by HPLC-MS/MS analysis; type: physicochemical; details: HCl pH 1.2, pH 1.2, read-out: Stability; how it was run: as §3
[19] = Solubility of the compound in PBS at pH 7.4 incubated for 4 hrs by liquid chromatography; type: physicochemical; details: PBS pH 7.4, pH 7.4
[20] = Permeability of the compound at 10 uM measured after 5 hrs by PAMPA based HPLC-MS/MS analysis; type: ADME; details: read-out: permeability
[21] = Metabolic stability in rat liver microsomes assessed as intrinsic clearance measured upto 30 min by HPLC-MS/MS analysis; type: ADME, Microsome; details: read-out: CLH
[22] = Inter-compartmental clearance in mouse plasma at 25 mg/kg,iv by HPLC analysis; type: ADME, organism-based; details: in vivo; how it was run: as §4
[23] = Oral bioavailability in mouse plasma at 121.6 mg/kg by HPLC analysis; type: ADME, organism-based; how it was run: as §4
[24] = Cmax in mouse plasma at 121.6 mg/kg,po by HPLC analysis; type: ADME, organism-based; design: dose 121.6 mg/kg, route po; how it was run: as §4
[25] = Clearance in mouse plasma at 121.6 mg/kg,po by HPLC analysis; type: ADME, organism-based; how it was run: as §4
[26] = Plasma concentration in mouse plasma at 121.6 mg/kg,po measured after 24 hrs by HPLC analysis; type: ADME, organism-based; how it was run: as §4

COc1ccc2nc(C)cc(OCC(=O)NC3CCCCC3)c2c1
MIC [1]: 7.6 µM (≈ 2.5 µg/mL)

COc1ccc2nc(C)cc(OCC(=O)NCC3CCCCC3)c2c1
MIC [1]: 7.3 µM (≈ 2.5 µg/mL)

Cc1cc(OCC(=O)Nc2ccc(N3CCCCC3)cc2)c2cc(Br)ccc2n1
MIC [1]: 0.68 µM (≈ 0.309 µg/mL)

CO[C@H]1/C=C/O[C@@]2(C)Oc3c(C)c(O)c4c(O)c(c(/C=N/N5CCN(C)CC5)c(O)c4c3C2=O)NC(=O)/C(C)=C\C=C\[C@H](C)[C@H](O)[C@@H](C)[C@@H](O)[C@@H](C)[C@H](OC(C)=O)[C@@H]1C [RIFAMPIN]
MIC [1]: 0.05 µM (≈ 0.0411 µg/mL)

COc1ccc2nc(C(F)(F)F)cc(OCC(=O)Nc3ccc(N4CCCCC4)cc3)c2c1
MIC [1]: 0.17 µM (≈ 0.0781 µg/mL)

CCc1cc(OCC(=O)Nc2ccc(N3CCCCC3)cc2)c2cc(OC)ccc2n1
CC50 at 72 h [2]: > 20 µM | CC50 (HepG2): > 20 µM | selectivity ratio [3]: > 105 | MIC [1]: 0.19 µM (≈ 0.0797 µg/mL) | selectivity ratio [4]: > 105 | Activity [5]: 4.13 log10CFU

Cc1cc(OCC(=O)Nc2ccc(N3CCCCC3)cc2)c2cc(Cl)ccc2n1
MIC [1]: 0.75 µM (≈ 0.307 µg/mL)

COc1ccc2nc(C)cc(OCC(=O)N[C@H](C)C3CCCCC3)c2c1
MIC [1]: > 14 µM

COc1ccc2nc(C)cc(OCC(=O)Nc3ccc(N4CCOCC4)cc3)c2c1
MIC [1]: 3.1 µM (≈ 1.26 µg/mL)

COc1ccc2nc(C)cc(OCC(=O)Nc3ccc4ccccc4c3)c2c1
MIC [1]: 0.05 µM (≈ 0.0186 µg/mL)

COc1ccc2nc(C)cc(OCC(=O)NC3CCCCC3C)c2c1 (centres undefined)
MIC [1]: 14.6 µM (≈ 5 µg/mL)

CCc1cc(OCC(=O)Nc2ccc(N3CCCCC3)cc2)c2cc(Br)ccc2n1
MIC [1]: 0.34 µM (≈ 0.159 µg/mL)

COc1ccc2nc(C)cc(OCC(=O)NC3CCCC3)c2c1
MIC [1]: 15.9 µM (≈ 5 µg/mL)

COc1ccc2nc(C)cc(OCC(=O)N[C@@H]3C[C@@H]4C[C@H]([C@H]3C)C4(C)C)c2c1
MIC [1]: 26.1 µM (≈ 9.98 µg/mL)

O=C(COc1cc(C(F)(F)F)nc2ccc(Cl)cc12)Nc1ccc(N2CCCCC2)cc1
MIC [1]: 86.2 µM (≈ 40 µg/mL)

COc1ccc2nc(C)cc(OCC(=O)Nc3ccc(N4CCSCC4)cc3)c2c1
MIC [1]: 0.37 µM (≈ 0.157 µg/mL)

CCCc1ccc(NC(=O)COc2cc(C)nc3ccc(OC)cc23)cc1
MIC [1]: 0.05 µM (≈ 0.0182 µg/mL)

COc1ccc2nc(C)cc(OCC(=O)NC3CCCCCC3)c2c1
MIC [1]: 3.7 µM (≈ 1.27 µg/mL)

COc1ccc2nc(C)cc(OCC(=O)Nc3ccc(N4CCCCC4)cc3)c2c1
CC50 at 72 h [2]: > 20 µM | remaining at 24 h, 10 µM [6]: 100% | CC50 (HepG2): > 20 µM | half-life [7]: 2.93 h | remaining at 24 h, 10 µM [8]: 62.1% | Ka [9]: 3.01 h⁻¹ | half-life [10]: 1.72 h | selectivity ratio [3]: > 222 | Vd [11]: 0.304 L/kg | CL/F [12]: 3.77 mL/min/kg | clearance [13]: 1.47 mL/min/kg | solubility at 4 h [14]: > 2500 µM | Vd/F [15]: 0.46 L/kg | half-life [16]: 2.27 h | Vdss [17]: 0.234 L/kg | MIC [1]: 0.09 µM (≈ 0.0365 µg/mL) | selectivity ratio [4]: > 222 | remaining at 24 h, 10 µM [18]: 58.3% | solubility at 4 h [19]: 31.4 µM (≈ 12.7 µg/mL) | Papp at 5 h, 10 µM [20]: 4.5 ×10⁻⁶ cm/s | CLint scaled [21]: 7.5 mL/min/kg | CL [22]: 5.65 mL/min/kg | Activity [5]: 4.13 log10CFU | bioavailability [23]: 51% | Cmax [24]: 8300 ng/mL | CL/F [25]: 1.92 mL/min/kg | concentration at 24 h [26]: 1140 ng/mL

COc1ccc2nc(C)cc(OCC(=O)N[C@@H](C)C3CCCCC3)c2c1
MIC [1]: > 14 µM

COc1ccc2nc(C)cc(OCC(=O)NC3C4CC5CC(C4)CC3C5)c2c1 (centres undefined)
MIC [1]: 6.6 µM (≈ 2.51 µg/mL)

COc1ccc2nc(C)cc(OCC(=O)NC3CCC3)c2c1
MIC [1]: 33.3 µM (≈ 10 µg/mL)

COc1ccc2nc(C)cc(OCC(=O)Nc3ccccc3OC)c2c1
MIC [1]: 0.44 µM (≈ 0.155 µg/mL)

O=C(COc1cc(C(F)(F)F)nc2ccc(Br)cc12)Nc1ccc(N2CCCCC2)cc1
MIC [1]: 78.7 µM (≈ 40 µg/mL)

NNC(=O)c1ccncc1 [ISONIAZID]
MIC [1]: 2.3 µM (≈ 0.315 µg/mL)

CCc1cc(OCC(=O)Nc2ccc(N3CCCCC3)cc2)c2cc(Cl)ccc2n1
MIC [1]: 0.37 µM (≈ 0.157 µg/mL)

COc1ccc2nc(C)cc(OCC(=O)NC3CCC(C)CC3)c2c1 (centres undefined)
MIC [1]: 7.3 µM (≈ 2.5 µg/mL)

COc1ccc2nc(C)cc(OCC(=O)N[C@H]3C[C@H]4C[C@@H]([C@@H]3C)C4(C)C)c2c1
MIC [1]: 3.3 µM (≈ 1.26 µg/mL)
